C8 TRAIL sens: sensitizes caspase-8 expressing cells to TRAIL; NB7+C8 cells + TRAIL, ATPlite viability luminescence; inhibition (viability loss, TRAIL sensitization), % at 10 µM; 360,000 tested, 1% active; AID 624354;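 active = compounds causing at least 50% loss of cell viability in the single-dose screen, relative to plate controls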
NF-kB expr up: NF-kB expression increase, human neuronal cells; 190,000 tested, 1.6% active; NF-kB reporter expression; hits give high values; fold change at 12.5 µM; in the data active = fold change above about 3.3
APP 5'UTR act: APP 5'UTR luciferase reporter activation. AID 1276. activation, % at 2 µM. SH-SY5Y APP 5'UTR luciferase reporter, luminescence; zero percent = DMSO vehicle wells. 190,000 tested, 1% active;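 active = activation above a set limit, based on mean plus 3 SD of controls, cut at about 140% in these data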
FLuc inhib CS: Photinus pyralis luciferase inhibition counter-screen; P08659; inhibition, % at 10 µM; 200,000 tested, 1.5% active; ATPLite firefly luciferase biochemical luminescence, 10 min;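 active = inhibition above about 50% when tested at 10 µM, limit read from the data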
Target sequence (P08659 whole entry, looked up): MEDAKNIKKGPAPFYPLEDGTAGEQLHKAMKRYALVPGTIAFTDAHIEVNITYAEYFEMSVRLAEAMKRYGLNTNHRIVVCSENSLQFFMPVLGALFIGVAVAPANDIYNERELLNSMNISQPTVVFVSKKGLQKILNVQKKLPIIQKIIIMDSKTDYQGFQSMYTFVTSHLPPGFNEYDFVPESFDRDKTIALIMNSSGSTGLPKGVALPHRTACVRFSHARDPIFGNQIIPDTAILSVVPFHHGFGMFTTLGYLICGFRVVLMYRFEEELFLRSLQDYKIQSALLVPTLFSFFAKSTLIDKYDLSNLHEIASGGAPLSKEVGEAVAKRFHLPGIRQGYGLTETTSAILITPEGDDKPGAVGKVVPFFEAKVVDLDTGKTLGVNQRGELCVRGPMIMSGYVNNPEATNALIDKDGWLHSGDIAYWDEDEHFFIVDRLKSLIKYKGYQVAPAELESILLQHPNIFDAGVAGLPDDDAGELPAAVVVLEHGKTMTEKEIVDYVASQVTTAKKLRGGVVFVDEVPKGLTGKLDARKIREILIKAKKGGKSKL
PPC-1+TRAIL kill: PPC-1 cancer cell killing with TRAIL present | cell killing (% activity), % at 4 µM or 5 µM | PPC-1 cells + TRAIL, ATPLite viability luminescence | 220,000 tested, 0.41% active | AID 1443;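 active = cell killing above 50% in the first pass at 4 µM, then a duplicate retest at 5 µM averaging 50% or more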;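 also: plate controls were cells with TRAIL plus DMSO for no effect and medium-only wells lacking cells for full effect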
FLuc stim CS: affects firefly luciferase, flagging false hits in luciferase stimulation screens | activation factor at 10 µM | ATPlite luciferase biochemical, luminescence, 10 min; 0 = ATP-free wells, 1 = DMSO control | AID 1027 | 200,000 tested, under 10 active | P08659;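 active = luciferase activation factor, scaled between plate controls, of at least 2 with compound at 10 µM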
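System: Luciferase/luciferin detection reagent, cell-free biochemical luciferase assay | Medium: PBS buffer for ATP | Dosing: Test compounds dosed from 2 mM stocks in 100% DMSO | Timing: 10 min at ambient temperature | Signal: Luminescence measurement of luciferase light output | Evaluation: Luciferase activation, seen as luminescence increase over controls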
Numbers without * were called inactive; nt = no result shown. A selection: hits, their analogues and other compounds. The true share with any hit is near 2.2%.

SMILES	C8 TRAIL sens	NF-kB expr up	APP 5'UTR act	FLuc inhib CS	PPC-1+TRAIL kill	FLuc stim CS
CCOC(=O)c1c(C)nc(-c2ccccc2)nc1N	21	4*	123	24	6	0.8
Cc1ccc(N(C)C(=O)c2ccc(CNc3c(N4CCC(C)CC4)c(=O)c3=O)cc2)cc1	3	nt	nt	nt	12	nt
S=c1[nH]nc(-c2cccs2)n1/N=C/c1c(Cl)cccc1Cl	3	1.1	2	-1	6	1
COc1cc(NC(=O)C/C(C)=N/NC(=O)c2cccs2)c(OC)cc1Cl	29	1.3	171*	-6	-3	1.1
CCOC(=O)c1c2c3c(cccc3n(C)c1=O)C(=O)c1ccccc1-2	-15	nt	nt	nt	nt	nt
CC1CN(Cc2ccccc2)c2ccccc2NC1=S (stereo unspecified)	1	0.92	2	1	52*	1
COC(=O)/C=c1\[nH]c2nnc(C)n2c1=O	-12	nt	nt	nt	5	nt
Cc1ccc2cc3c(N)c(C(=O)N4CCOCC4)sc3nc2c1	1	1.6	178*	37	5	0.6
Cn1cccc1C(=O)C(=O)Nc1ccccc1C(F)(F)F	6	1.8	57	18	12	0.8
N/C(=N\OC(=O)COc1ccc(Br)cc1Cl)c1ccccn1	66*	5.6*	193*	39	38	0.6
NS(=O)(=O)c1cc(C(=O)OCC(=O)N2CCc3ccccc3C2)ccc1Cl	-9	nt	nt	nt	nt	nt
Cc1cc(C(=O)COC(=O)c2ccc(Br)o2)c(C)n1C	3	4*	71	28	12	0.7
Fc1ccccc1CSc1nnc(-c2cccs2)o1	10	4.1*	119	11	-4	0.9
O=C1/C(=C/c2cccc([N+](=O)[O-])c2)CCc2ccccc21	12	1.4	8	19	23	0.8
O=C(N/N=C/c1cccc(F)c1)c1csc2c1CCCC2	1	5.5*	123	31	21	0.7
COc1ccc(NC(=O)CSc2nc3[nH]ncc3c(=O)n2-c2ccccc2OC)cc1OC	-16	1.2	4	-1	71*	1
CCC(C)Sc1ccc(-c2nc3ccc(C)cn3c2NCc2ccccc2)cc1OC (stereo unspecified)	22	nt	nt	nt	nt	nt
CC(=C/c1ccco1)/C=N/N1CCN(c2ccccc2)CC1	6	3.9*	66	12	18	0.9
COc1cccc(OCc2ccc(Cl)cc2)c1C#N	59*	nt	nt	nt	31	nt
CCCCn1c(=O)c(CCC(=O)OCC(=O)NCc2ccc(OC)c(OC)c2)nc2ccccc21	-5	1.1	16	-4	2	1
CN(C)c1ccc(-c2ccnc3c2CC(C)(C(=O)NCCC(F)(F)F)O3)cc1 (stereo unspecified)	0	nt	nt	nt	nt	nt
COc1ccc(/C=C2\CN(Cc3ccccc3)C/C(=C\c3ccc(OC)c(O)c3)C2=O)cc1O	-12	nt	nt	nt	nt	nt
Cc1ccc(C(=O)c2cc([N+](=O)[O-])ccc2N2CCCCC2)c(C)c1	-69	3.9*	-96	-10	17	1.1
Nc1nn(-c2ccccc2)c(N)c1N=Nc1ccc2c(c1)OCO2	20	7.5*	92	51*	12	0.5
CN(Cc1cnc2nc(N)nc(N)c2n1)c1ccc(C(=O)NC(CCC(=O)O)C(=O)O)cc1 (stereo unspecified)	81*	nt	nt	nt	nt	nt
SMILES	C8 TRAIL sens	NF-kB expr up	APP 5'UTR act	FLuc inhib CS	PPC-1+TRAIL kill	FLuc stim CS
CC(C)Cc1ccccc1S(N)(=O)=O	-13	nt	nt	nt	nt	nt
CCN1CCN(CCNC(=O)c2ccc3c(c2)N(Cc2ccc(F)cc2)C(=O)/C(=C/c2ccccc2)S3)CC1	57*	0.71	-15	-5	27	1.1
Cc1nc2c(-c3ccc(F)cc3)cnn2c(N)c1-c1ccccc1	83*	nt	nt	nt	nt	nt
Brc1ccc2nc(N3CCN(c4ccccc4)CC3)sc2c1	-4	2	132	8	25	0.9
COc1ccc(-n2nc(C(=O)NCC(=O)N3CCN(c4ccc(F)cc4)CC3)c3ccccc3c2=O)c(OC)c1	28	nt	nt	nt	nt	nt
Cc1ccc(C(=O)c2cc([N+](=O)[O-])ccc2N2CCOCC2)cc1	-1	2.1	-93	-6	-1	1.1
CC(=O)N1N=C(c2ccc(Br)cc2)CC1c1ccc(Br)cc1 (stereo unspecified)	-10	nt	nt	nt	nt	nt
Cc1nc(-c2ccccc2)sc1-c1ccn[nH]1	34	1.2	164*	70*	27	0.3
Cc1ccc2[nH]c(C)c(/C=N/Nc3nc4ccccc4s3)c2c1	-2	0.72	90	-6	-2	1.1
